# Screening data from PubChem.
# Shown are actives, neighbours in structure and some others; about 3.7% of the full set was active somewhere.
# procasp3 activ: procaspase-3 (human) activation. P42574. recombinant procaspase-3 D3A, Ac-DEVD-pNA absorbance 405 nm. activation, % at 8.5 µM. actives 0.11% (n = 330,000). AID 463141;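 active = activation above the mean of all tested compounds plus 3 SD, cut at about 21% in these data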
# Target sequence (P42574 whole entry D9A/D28A/D175A): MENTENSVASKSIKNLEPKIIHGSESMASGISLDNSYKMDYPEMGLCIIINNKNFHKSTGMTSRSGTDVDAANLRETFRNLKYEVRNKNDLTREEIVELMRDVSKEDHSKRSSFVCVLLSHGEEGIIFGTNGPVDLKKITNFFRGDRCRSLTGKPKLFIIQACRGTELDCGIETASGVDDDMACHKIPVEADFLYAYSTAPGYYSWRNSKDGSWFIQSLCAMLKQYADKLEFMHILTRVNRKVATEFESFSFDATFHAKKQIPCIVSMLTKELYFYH
#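 Evaluation: percent activation relative to control range; Material: Procaspase-3 D3A mutant, all three cleavage aspartates alanine; Compound: single dose, 8.5 µM nominal compound, 0.8% DMSO; Replication: one well per compound; Signal: absorbance at 405 nm, 0 and 120 min; Schedule: 1 h preincubation plus 2 h reaction at 25 °C.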
# proCasp7 act: counter-screen: procaspase-7 (human) activation; activation, % at 8.5 µM; actives 0.093% (n = 330,000); P55210; recombinant procaspase-7, Ac-DEVD-pNA absorbance 405 nm; D23A/D198A/D206A triple mutant, cannot self-cleave; scale: DMSO 0, 5 µM enzyme 100;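 active = percent activation above the screen-wide mean plus 3 SD, cut at about 25% in these data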
# Target sequence (P55210 whole entry D23A/D198A/D206A): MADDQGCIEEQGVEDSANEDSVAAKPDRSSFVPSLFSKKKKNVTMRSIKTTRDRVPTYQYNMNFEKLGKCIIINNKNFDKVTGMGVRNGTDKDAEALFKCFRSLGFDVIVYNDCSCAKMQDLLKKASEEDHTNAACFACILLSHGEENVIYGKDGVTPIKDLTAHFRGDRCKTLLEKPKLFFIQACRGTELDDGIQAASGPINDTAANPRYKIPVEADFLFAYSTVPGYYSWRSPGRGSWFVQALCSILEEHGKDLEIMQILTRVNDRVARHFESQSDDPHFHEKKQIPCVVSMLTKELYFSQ
#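 Detection: p-Nitroaniline absorbance at 405 nm, read at 0 and 120 min; system: Uncleavable procaspase-7 mutant enzyme; evaluation: % activation from two-timepoint absorbance difference, scaled to controls; times: 1 h enzyme–compound preincubation and 2 h substrate reaction, both 25 °C; buffer or medium: Zinc-free HEPES pH 7.4 with 300 mM NaCl, 0.01% Triton X-100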
# aDG glyco act: alpha-DG glycosylation activation | Pro5-aDG cells, alpha-DG glycosylation AlphaScreen (IIH6); 0% Pro5, 100% B10-LARGE cell signal | activation, % at 10 µM | actives 0.22% (n = 360,000);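 active = activation of at least 8% versus controls, or a plate z-score of at least 8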;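 also: Pro5 are CHO cells carrying HIG-tagged alpha-DG that lacks glycosylation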
# MPTP block: permeability transition pore inhibition; isolated mouse mitochondria, Ca2+ swelling absorbance, 30 min; inhibition, % at 10 µM; actives 1.4% (n = 360,000); AID 602449;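 active = inhibition of 50% or more, scaled per plate between neutral and stimulator controls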
# NR3A LBD binder: modulators (binders) of human NR3A ligand-binding domain. actives 2.5% (n = 340,000). NR3A LBD differential scanning fluorimetry, Tm shift; 0% = protein alone, 100% = glycine-bound protein. Tm shift relative to glycine control, % at 25 µM;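 active = melting temperature shift of at least 10% of the positive control shift, at one fixed dose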
# MPTP counter: Rhodamine 123 counter-screen of mitochondrial pore hits; inhibition, % at 10 µM; shares compounds with MPTP block; AID 624504; isolated mitochondria, membrane potential, Rhodamine 123 fluorescence; actives 78% (n = 5,000); in the data active = inhibition above about 22%
# MPTP abs DR: MPTP inhibition, dose response swelling confirmation; IC50, µM; actives 58% (n = 780); shares compounds with MPTP block; isolated mitochondria swelling, absorbance; in the data active = IC50 below about 20 µM
# MPTP cs DR: active in counter-screen for permeability transition pore inhibitors | shares compounds with MPTP block | isolated mitochondria counterscreen, fluorescence read-out | IC50, µM | actives 49% (n = 780); in the data active = IC50 below about 80 µM
# Hits are given with their value; – = inactive; · = not tested or not shown.
SMILES,procasp3 activ,proCasp7 act,aDG glyco act,MPTP block,NR3A LBD binder,MPTP counter,others
Cn1c(C=O)c(C#Cc2ccccc2)c2ccccc21,–,–,–,–,–,·,
CC(C)(C)C1(C)OC(=O)C(=Cc2ccc(OCC(=O)Nc3ccccc3)cc2)C(=O)O1 (stereo unspecified),–,–,–,66.9,–,–,
Fc1ccc([C@@H]2CCNC[C@H]2COc2ccc3c(c2)OCO3)cc1,–,–,–,97.5,–,–,
C=CCNC(=O)c1ccc(-c2nc(-c3ccc(Cl)cc3Cl)cs2)cc1,–,–,–,–,–,·,
CN(C)CCNc1ncnc2c1cnn2-c1ccc(Cl)cc1,–,–,–,78,–,–,MPTP abs DR=8.4;MPTP cs DR=–
S=C(NCc1ccco1)Nc1ccc(Cl)c(Cl)c1,–,–,–,93.9,10.6,89.6,
COc1ccc(C)cc1NS(=O)(=O)c1ccc(NS(=O)(=O)c2ccc(NC(C)=O)cc2)cc1,–,–,–,–,–,·,
O=C(NCc1ccc(Cl)cc1)C1CCN(C(=O)c2ccc(Cl)cc2)CC1,·,·,–,–,–,·,
CC(C)N1C(=O)NC2NC(=O)N(C(C)C)C21 (stereo unspecified),·,·,–,–,·,·,
c1ccc2c(c1)ncn2CCCOc1ccc2c(c1)CCC2,–,–,–,53.5,–,59.9,
c1ccc(CNc2ncnc3scc(-c4cccs4)c23)nc1,–,–,–,72.2,–,57.4,
Cc1c(C(=O)Nc2ccc(Cl)cc2)c2ccccn2c1CCc1ccncc1,–,–,–,85.3,–,90.3,
Nc1c(Cl)ncnc1Nc1ccc(C(=O)O)cc1,·,·,–,–,–,·,
CC(C)CN1CC(Br)C(=O)NC1=O (stereo unspecified),·,·,–,–,–,·,
CCN(CC)S(=O)(=O)c1cc([N+](=O)[O-])ccc1NNC(=O)Nc1ccc(Cl)c(Cl)c1,–,–,–,101.6,17.6,76.0,
O=C(Nc1ccc(N2CCOCC2)cc1)Nc1ccc(Cl)c(Cl)c1,–,–,–,93,33,80,
O=C(Nc1ccccc1)Nc1cccc(Cl)c1Cl,–,–,–,93,–,97,
O=C(NCc1ccc(Cl)cc1)Nc1ccc(F)cc1,·,·,–,–,–,·,
CC(C)COc1ccc(C(=O)Nc2ccccc2[N+](=O)[O-])cc1,–,–,–,54,–,–,MPTP abs DR=–;MPTP cs DR=–
CSc1cccc(NC(=O)c2cc(S(=O)(=O)N3CCc4ccccc43)cn2C)c1,–,–,–,–,–,·,
Cc1ccc(-c2nn(-c3ccccc3)cc2CNCc2ccccc2)cc1,–,–,–,95.7,–,–,MPTP abs DR=4.71;MPTP cs DR=30.5
Cc1ccc(CC2(c3ccccc3)NC(=O)NC2=O)cc1 (stereo unspecified),·,·,–,–,–,·,
Cc1cc(C)nc(/N=C(\N)Nc2ccc(CC(=O)OC(C)C)cc2)n1,–,–,–,50.2,–,58.6,
Oc1ccc(Br)cc1-c1cc(-c2ccccc2F)[nH]n1,–,–,–,63,–,58,
CC(=O)N1CCN(c2ccc(S(=O)(=O)NCCN(C(C)C)C(C)C)cc2[N+](=O)[O-])CC1,–,–,–,–,–,·,
SMILES,procasp3 activ,proCasp7 act,aDG glyco act,MPTP block,NR3A LBD binder,MPTP counter,others
O=S(=O)(c1ccc(NC(=S)NCCC(c2ccccc2)c2ccccc2)cc1)N1CCOCC1,–,–,–,97.0,16.5,80.1,
Cc1cc(C)n2nc(SCC(=O)c3cc(C)n(-c4cc(C)on4)c3C)nc2n1,–,–,–,81,–,62,
O=C(Nc1ccc(Cl)cc1)OCc1cn(-c2ccc(Cl)cc2)nn1,–,–,–,85.3,–,83.2,
Cn1nnc2ccccc2c1=O,–,–,–,–,–,·,
COc1ccc(NC(=O)Cn2nnc(-c3ccccc3NS(=O)(=O)c3ccccc3)n2)cc1,–,–,–,77.2,17.4,75.0,
COc1ccc(NC(=O)Nc2cccc(C(F)(F)F)c2)cn1,–,–,–,100.0,26.0,89.9,
CCCC(=O)NC(Nc1cc(C(F)(F)F)ccc1Cl)C(Cl)(Cl)Cl (stereo unspecified),–,–,–,89.8,–,93.0,
COc1ccc(N2CCN(C(=O)CCc3ccc(S(=O)(=O)NC(C)(C)C)cc3)CC2)cc1,–,–,–,–,–,·,
Cc1cc(C)nc(/N=C(\N)Nc2ccc(OCCC(C)C)cc2)n1,–,–,–,100.0,–,91.0,
CC(C)c1ccc(CNc2c([N+](=O)[O-])c(=O)oc3ccccc23)cc1,–,–,–,87.1,–,94.5,
CC1CCCCC12NC(=O)N(CC(=O)N1CCN(S(=O)(=O)c3ccc(Cl)s3)CC1)C2=O (stereo unspecified),·,·,–,–,·,·,
COC(=O)c1ccccc1NC(=S)NC(NC(=O)COc1ccccc1)C(Cl)(Cl)Cl (stereo unspecified),–,–,–,–,–,·,
C=CCn1c2ccccc2c(=O)c2cc(C#CC[C@@H](C)O)ccc21,–,–,–,–,–,·,
Cc1nn(C2CCS(=O)(=O)C2)c(C)c1CN(C)C(=O)c1ccc(S(=O)(=O)N(C)C)cc1 (stereo unspecified),–,–,–,–,–,·,
O=C(CN1c2ccccc2Sc2ccccc21)NNC(=S)Nc1ccc(Cl)cc1,–,–,–,63.2,33.0,50.5,
Cn1c(=O)c2c(nc(NCc3ccco3)n2C/C=C/c2ccccc2)n(C)c1=O,–,–,–,89,–,106,
O=[N+]([O-])c1ccc(Nc2c3ccccc3nc3ccccc23)cc1,·,·,–,79.6,–,77.2,
NS(=O)(=O)c1ccc(NC(=S)NC2CCCCC2)cc1,–,–,–,–,–,·,
Cn1c(=O)ccc2ccccc21,·,·,–,–,·,·,
Cc1ccc2nc(NCCNC(=O)c3ccccc3)c(C#N)cc2c1,–,–,–,–,–,·,
COCCCNC(=O)C1CCN(C(=O)c2cc3sccc3n2Cc2ccc(F)cc2)CC1,–,–,–,–,–,·,
COc1cccc(/C=N/NC(=S)Nc2cccc(S(=O)(=O)N(C)C)c2)c1,–,–,–,–,–,·,
CC(C)(C)c1ccc(OCc2ccc(C(=O)N/N=C3\CC4CC=CC34)cc2)cc1 (stereo unspecified),–,–,–,55,–,–,MPTP abs DR=–;MPTP cs DR=25
O=C(Nc1ccc(Cl)c(Cl)c1)Nc1ccc(Br)cc1F,–,–,–,99.8,40.1,73.9,
